The target in data set [1] is T1, 5-hydroxytryptamine receptor 1A (Rattus norvegicus, UniProt P19327).
T1 sequence (P19327 whole entry): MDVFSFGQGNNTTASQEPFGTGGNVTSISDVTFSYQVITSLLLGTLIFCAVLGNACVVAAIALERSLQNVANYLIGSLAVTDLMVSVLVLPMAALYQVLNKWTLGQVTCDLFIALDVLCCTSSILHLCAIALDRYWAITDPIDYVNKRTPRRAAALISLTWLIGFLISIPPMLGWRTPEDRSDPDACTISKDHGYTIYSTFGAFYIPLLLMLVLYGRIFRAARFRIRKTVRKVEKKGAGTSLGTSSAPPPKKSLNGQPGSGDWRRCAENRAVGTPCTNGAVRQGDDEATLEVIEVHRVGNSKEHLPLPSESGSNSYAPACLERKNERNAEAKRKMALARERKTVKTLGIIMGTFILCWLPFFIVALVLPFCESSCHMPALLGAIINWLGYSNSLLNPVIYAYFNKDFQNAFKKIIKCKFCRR
Description: Displacement of [3H]-8-OH-DPAT from rat cerebral cortex 5HT1A receptor measured after 15 mins by liquid scintillation counter method. Background: Displacement assays read how much labelled ligand stays bound in the presence of the test substance.

Data set [2] has as its target 5-hydroxytryptamine receptor 2A (Rattus norvegicus, UniProt P14842). The data set is described as follows: Displacement of [3H]-ketanserin from rat cerebral cortex 5HT2A receptor measured after 20 mins by liquid scintillation counter method. The essentials: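 Competition binding in rat brain tissue membranes against D2, 5-HT1A and 5-HT2A sites; Ki reported as mean ± S.E.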

Data set [3] concerns the target Dopamine D2 receptor and Serotonin 2a receptor (D2 and 5HT2a) (Rattus norvegicus) (UniProt P61169+P14842). Description: Ratio of pKi for displacement of [3H]-ketanserin from rat cerebral cortex 5HT2A receptor measured after 20 mins by liquid scintillation counter method to pKi for displacement of [3H] Spiperone from rat striatum dopamine D2 receptor measured after 30 mins by liquid scintillation counter method. The essentials:
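Ratio of pKi values, 5-HT2A over D2, computed from competition radioligand binding in rat brain tissue.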

A short description of data set [4]: Effect on body temperature in Swiss Albino mouse assessed as rectal body temperature at 10 mg/kg, ip measured after 30 mins by thermometer (reference value: 0.16 to 0.33 degreeC). In kind it is organism-based. Particulars: in vivo, 0.5 h.
A short description of data set [5]: Effect on body temperature in Swiss Albino mouse assessed as rectal body temperature at 20 mg/kg, ip measured after 30 mins by thermometer (reference value: 0.16 to 0.33 degreeC). In kind it is ADME, organism-based. Particulars: in vivo, 0.5 h.
Data set [6] in a line: Effect on body temperature in Swiss Albino mouse assessed as rectal body temperature at 10 mg/kg, ip measured after 60 mins by thermometer (reference value: 0.33 to 0.61 degreeC). The data set is classed as ADME, organism-based. The settings on record: in vivo, 1 h.
Data set [7] can be described thus: Effect on body temperature in Swiss Albino mouse assessed as rectal body temperature at 20 mg/kg, ip measured after 60 mins by thermometer (reference value: 0.33 to 0.61 degreeC). In kind it is ADME, organism-based. Particulars: in vivo, 1 h.
Data set [8] can be described thus: Effect on body temperature in Swiss Albino mouse assessed as rectal body temperature at 20 mg/kg, ip measured after 90 mins by thermometer (reference value: 0.18 to 0.63 degreeC). Particulars: in vivo, 1.5 h. In kind it is ADME, organism-based.
A short description of data set [9]: Effect on body temperature in Swiss Albino mouse assessed as rectal body temperature at 20 mg/kg, ip measured after 120 mins by thermometer (reference value: 0.15 to 1.11 degreeC). In kind it is ADME, organism-based. The settings on record: in vivo, 2 h.
Data set [10] deals with Mus musculus. Description: Effect on 8-OH-DPAT-induced hypothermia in Swiss albino mouse assessed as change in rectal body temperature at 10 mg/kg, ip pretreated with compound for 45 mins followed by 8-OH-DPAT challenge and measured after 15 min by thermometer (reference value: -1.82 to -1.66 degreeC). In kind it is functional, organism-based. The settings on record: time 60.0 min.

Data set [11] deals with Mus musculus. Description: Effect on 8-OH-DPAT-induced hypothermia in Swiss albino mouse assessed as change in rectal body temperature at 20 mg/kg, ip pretreated with compound for 45 mins followed by 8-OH-DPAT challenge and measured after 15 min by thermometer (reference value: -1.82 to -1.66 degreeC). The data set is classed as functional, organism-based. The settings on record: time 60.0 min.

Data set [12] deals with Mus musculus. The data set is described as follows: Effect on 8-OH-DPAT-induced hypothermia in Swiss albino mouse assessed as change in rectal body temperature at 10 mg/kg, ip pretreated with compound for 45 mins followed by 8-OH-DPAT challenge and measured after 30 min by thermometer (reference value: -1.36 to -1.12 degreeC). The data set is classed as functional, organism-based. The settings on record: time 75.0 min.

Data set [13] has as its system Mus musculus. The data set is described as follows: Effect on 8-OH-DPAT-induced hypothermia in Swiss albino mouse assessed as change in rectal body temperature at 20 mg/kg, ip pretreated with compound for 45 mins followed by 8-OH-DPAT challenge and measured after 30 min by thermometer (reference value: -1.36 to -1.12 degreeC). The data set is classed as functional, organism-based. Particulars: time 75.0 min.

Data set [14] relates to Mus musculus. Description: Effect on 8-OH-DPAT-induced hypothermia in Swiss albino mouse assessed as change in rectal body temperature at 20 mg/kg, ip pretreated with compound for 45 mins followed by 8-OH-DPAT challenge and measured after 45 min by thermometer (reference value: -1.04 to -0.78 degreeC). In kind it is functional, organism-based. The settings on record: time 90.0 min.

The test system of data set [15] is Mus musculus. The data set is described as follows: Effect on 8-OH-DPAT-induced hypothermia in Swiss albino mouse assessed as change in rectal body temperature at 10 mg/kg, ip pretreated with compound for 45 mins followed by 8-OH-DPAT challenge and measured after 60 min by thermometer (reference value: -0.66 to -0.5 degreeC). In kind it is functional, organism-based. The settings on record: time 105.0 min.

Data set [16] is described as follows: Effect on 8-OH-DPAT-induced lower lip retraction in Wistar rat at 20 mg/kg, ip pretreated with compound for 45 mins followed by 8-OH-DPAT challenge and measured after 15 mins (reference value: 2.7 to 2.8). Particulars: time 60 min, 1 h. The data set is classed as functional.
The test system of data set [17] is Mus musculus. The data set is described as follows: Antipsychotic activity Swiss Albino mouse assessed as inhibition of DOI-induced head twitching by measuring number of episodes at 1.25 mg/kg, ip administered 30 mins prior to DOI stimulation (reference value: 19.63 to 19.88). The data set is classed as functional. The settings on record: 0.5 h. The essentials:
(§1)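 Male Albino Swiss mice (24–28 g) were habituated to sawdust-lined cages 20 min before the first treatment. Compounds were suspended in 1% aqueous Tween 80 and given i.p. 30 min before (±)-DOI, 2.5 mg/kg i.p. in aqueous solution. Head twitches were counted blind over 20 min, n=8 per group, mean ± SEM, one-way ANOVA with Dunnett's test.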

In data set [18] the test system is Mus musculus. Description: Antipsychotic activity Swiss Albino mouse assessed as inhibition of DOI-induced head twitching by measuring number of episodes at 2.5 mg/kg, ip administered 30 mins prior to DOI stimulation (reference value: 19.63 to 19.88). In kind it is functional. The settings on record: 0.5 h. The essentials: as §1
The nature of data set [19]: Metabolic stability in pooled human liver microsomes assessed as parent compound remaining at 2.5 uM incubated for 45 mins in presence of NADPH by LC-MS analysis. In kind it is ADME, Microsome. Particulars: read-out: Stabilty. The essentials: (§2)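 Compound at 2.5 μM (added from 100 μM stock in 50/50 acetonitrile/water) with 1 mg/mL pooled human liver microsomes and 250 μM NADPH in 0.1 M potassium phosphate pH 7.4 at 37 °C after 5-min preincubation. Sampled at 5, 10, 15, 30, 45 min into ice-cold acetonitrile with atropine internal standard; parent quantified by LC-MS (ESI+, [M+H]+); no-NADPH controls; half-time derived.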
In general terms: Liver microsomes are a subcellular fraction often used to study metabolism.

Data set [20] is described as follows: Half life in pooled human liver microsomes assessed as parent compound remaining at 2.5 uM measured up to 45 mins in presence of NADPH by LC-MS analysis. In kind it is ADME, Microsome. The essentials:
as §2

pKi: −log10 of the molar value.

Data on five compounds can be found in ChEMBL document CHEMBL4715748, “Synthesis and biological investigation of new equatorial (β) stereoisomers of 3-aminotropane arylamides with atypical antipsychotic profile” (Bioorg Med Chem, 2016).

As usually defined, the pKi is the negative decadic logarithm of the Ki, by convention in mol/L. By half-life is commonly meant how long it takes for the measured level to halve.

Dopamine D2 receptor and Serotonin 2a receptor (D2 and 5HT2a) (Rattus norvegicus), sequence (P14842 whole entry, looked up): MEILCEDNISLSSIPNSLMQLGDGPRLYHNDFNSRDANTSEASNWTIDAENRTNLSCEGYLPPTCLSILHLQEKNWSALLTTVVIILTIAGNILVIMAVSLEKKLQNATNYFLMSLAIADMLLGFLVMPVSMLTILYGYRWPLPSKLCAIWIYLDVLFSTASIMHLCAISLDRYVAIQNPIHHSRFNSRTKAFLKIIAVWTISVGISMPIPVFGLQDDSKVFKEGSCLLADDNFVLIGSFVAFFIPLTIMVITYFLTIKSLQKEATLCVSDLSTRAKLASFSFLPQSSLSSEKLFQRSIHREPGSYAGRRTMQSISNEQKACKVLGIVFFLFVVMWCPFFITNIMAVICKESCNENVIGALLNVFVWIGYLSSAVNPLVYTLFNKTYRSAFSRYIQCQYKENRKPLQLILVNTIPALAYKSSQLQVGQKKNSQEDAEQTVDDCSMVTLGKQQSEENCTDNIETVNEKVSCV
Dopamine D2 receptor and Serotonin 2a receptor (D2 and 5HT2a) (Rattus norvegicus), sequence (P61169 whole entry, looked up): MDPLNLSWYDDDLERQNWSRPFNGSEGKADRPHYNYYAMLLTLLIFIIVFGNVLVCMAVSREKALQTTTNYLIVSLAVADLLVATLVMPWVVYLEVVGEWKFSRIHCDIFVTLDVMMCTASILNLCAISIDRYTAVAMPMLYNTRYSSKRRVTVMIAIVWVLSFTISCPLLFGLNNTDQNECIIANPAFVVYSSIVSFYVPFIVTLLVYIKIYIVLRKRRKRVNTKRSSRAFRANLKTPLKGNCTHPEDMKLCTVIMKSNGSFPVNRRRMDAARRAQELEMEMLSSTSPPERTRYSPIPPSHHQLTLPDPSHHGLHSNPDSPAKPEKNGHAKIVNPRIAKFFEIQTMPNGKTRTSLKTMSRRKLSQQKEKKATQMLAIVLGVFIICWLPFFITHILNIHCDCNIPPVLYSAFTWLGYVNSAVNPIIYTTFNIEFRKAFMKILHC
5-hydroxytryptamine receptor 2A, sequence (P14842 whole entry): as the sequence (P14842 whole entry, looked up) above

As to `O=C(NC1CC2CCC(C1)N2Cc1cccc(F)c1)c1ccc2ccccc2c1` (configuration not stated), the pKi was 6.68 in data set [1] and 6.99 in data set [2]. In addition, in [3], the Ratio pKi amounted to 1.05. The deltaT in data set [4] was -0.17 °C; in [5] it was -0.36 degrees C; in data set [6], 0.53 °C; in data set [7] it was 0.43 °C; in [8] it was 0.2 °C; in data set [9], 0.81 °C. For the same compound, the deltaT is -1.6 °C with Mus musculus [10]; -1.67 °C in the data set with Mus musculus [11]; -1.37 °C in the data set on Mus musculus [12]; -1.83 °C in the data set on Mus musculus [13]; -1.53 °C in the data set with Mus musculus [14]; -0.78 °C with Mus musculus [15]. Besides, the Activity in [16] is on record as 2.3; with Mus musculus [17] it was 2.3; in the data set with Mus musculus [18] it was 11.38. The remaining at 0.75 h, 2.5 µM in [19] is over 50%. Moreover, the half-life at 2.5 µM in data set [20] is over 45 min.

Turning to `Cc1cccc(CN2C3CCC2CC(NC(=O)c2ccc4ccccc4c2)C3)c1` (configuration not stated), the pKi in data set [1] is 6.74; in data set [2] it was 6.64. Further, in data set [3], the Ratio pKi was 0.78. Also, the deltaT in [4] is -0.02 °C; in data set [5] it was 0.04 °C; in data set [6], 0.73 °C; in [7], 0.47 °C; in [8] it was 0.2 °C; in data set [9] it was 0.24 °C. The deltaT is -0.7 °C with Mus musculus [10]; -1.9 °C in the data set on Mus musculus [11]; -0.97 °C in the data set with Mus musculus [12]; -2.08 °C in the data set with Mus musculus [13]; -2.08 °C with Mus musculus [14]; -0.05 °C with Mus musculus [15]. The Activity is 2.3 in data set [16], 15.63 in the data set on Mus musculus [17] and 13 with Mus musculus [18]. In addition, the half-life at 2.5 µM in data set [20] was 30 min.

With `O=C(NC1CC2CCC(C1)N2Cc1cccc(Cl)c1)c1ccc2ccccc2c1` (configuration not stated), the figures for the pKi in data set [1] and in [2] were 6.53 and 6.87, respectively. Further, the Ratio pKi in [3] was 0.81. Moreover, the deltaT in data set [4] is 0.17 °C; in data set [5], -0.38 °C; in [6], 1 °C; in [7] it was 0.41 °C; in [8], 0.41 °C; in [9], 1 °C. Also, the deltaT in the data set with Mus musculus [10] was -1.03 °C; in the data set on Mus musculus [11], -2.12 °C; in the data set on Mus musculus [12] it was -1.22 °C; in the data set on Mus musculus [13], -2.22 °C; in the data set on Mus musculus [14] it was -2.22 °C; in the data set on Mus musculus [15], -0.67 °C. Moreover, the Activity was 2.1 in data set [16] and 17.25 in the data set on Mus musculus [18]. Besides, in data set [19], the remaining at 0.75 h, 2.5 µM is over 50%. For the same compound, the half-life at 2.5 µM in [20] is over 45 min.

For `O=C(NC1CC2CCC(C1)N2Cc1cccc(Br)c1)c1ccc2ccccc2c1` (configuration not stated), the values for the pKi in data set [1] and in data set [2] were 6.70 and 6.98, respectively. Further, in data set [3], the Ratio pKi is 0.88. In addition, the deltaT was -0.2 °C in data set [4]; -0.3 °C in data set [5]; 0.76 °C in data set [6]; 0.49 °C in [7]; 0.36 °C in data set [8]; 1.23 °C in data set [9]. Moreover, the deltaT was -1.32 °C in the data set with Mus musculus [10]; -1.42 °C in the data set with Mus musculus [11]; -1.62 °C in the data set with Mus musculus [12]; -1.37 °C in the data set with Mus musculus [13]; -1.25 °C in the data set with Mus musculus [14]; -0.72 °C in the data set with Mus musculus [15]. The Activity in data set [16] turned out to be 2.5; in the data set on Mus musculus [18], 14.5. For the same compound, in [19], the remaining at 0.75 h, 2.5 µM is over 50%. In addition, in [20], the half-life at 2.5 µM is over 45 min.

As for `O=C(NC1CC2CCC(C1)N2Cc1ccc(F)cc1)c1ccc2ccccc2c1` (configuration not stated), the pKi is 6.66 in data set [1] and 6.68 in data set [2]. In addition, the Ratio pKi in data set [3] is 0.97. Further, the deltaT in data set [4] was -0.17 °C; in data set [5], -0.33 °C; in data set [6] it was 0.5 °C; in data set [7], 0.46 °C; in [8], 0.23 °C; in [9] it was 0.54 °C. In addition, the deltaT in the data set on Mus musculus [10] is -1.55 °C; with Mus musculus [11], -1.62 °C; with Mus musculus [12], -1.32 °C; in the data set on Mus musculus [13], -1.6 °C; in the data set on Mus musculus [14], -1.43 °C; in the data set with Mus musculus [15] it was -0.73 °C. For the same compound, the Activity in data set [16] amounted to 2.4; in the data set on Mus musculus [17] it was 12.63; in the data set with Mus musculus [18], 5.75. The remaining at 0.75 h, 2.5 µM in data set [19] is over 50%. Further, the half-life at 2.5 µM in [20] is over 45 min.
